Shown is part of a subset that was picked to be rich in hits.
Diaphorase act: compounds boosting diaphorase resazurin reduction – biochemical, uHTS, resorufin fluorescence, counter-screen for diaphorase-coupled primary assays, primary screen; Diaphorase/resazurin coupled assay, 16 min; active compounds read high; 1 = vehicle wells, 0 = NADH-free wells; activation factor at 20 µM; 190,000 compounds, 0.005% hits;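 active = diaphorase activity raised at least twofold by the compound at 20 µM; inactive = activation factor below 2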
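System – purified diaphorase enzyme from Clostridium kluyveri · Input – enzyme 0.07 U/mL final · Also added – final NADH 0.114 mM, resazurin 0.1 mM · Measured by – fluorescence of resorufin, 544 nm excitation, 590 nm emission · Timing – 16 min enzyme reaction, ambient temperature · Measure – resorufin increase flagging diaphorase activators or reducers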
Diaphorase inh: diaphorase inhibitors and chemical oxidizers, primary screen, counter-screen for diaphorase-coupled primary assays, biochemical, uHTS, resorufin fluorescence; diaphorase resazurin-to-resorufin fluorescence, NADH, 16 min; bacterial (C. kluyveri) enzyme, not human; 190,000 compounds, 0.69% hits; AID 1217, 2008; inhibition, % at 20 µM;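 active = primary screen inhibition at 20 µM above a set limit, cut at about 50% in these data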;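 also: plate controls were DMSO with full reaction for no effect and wells lacking NADH for full effect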
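Test system: diaphorase enzyme from Clostridium kluyveri; amount: diaphorase at 0.14 U/mL in enzyme working solution; detection: fluorescence of resorufin formed from resazurin, Ex 544/Em 590 nm; times: reaction incubation of 16 min at room temperature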
G6PDH CS: L. mesenteroides G6PDH inhibitors, counter-screen for G6PDH-coupled screening assays, biochemical, Leuconostoc mesenteroides enzyme | Purified L. mesenteroides G6PDH, diaphorase/resazurin coupled fluorescence, 45 min | AID 1020, 2008 | glucose-6-phosphate dehydrogenase [Leuconostoc mesenteroides] | 200,000 compounds, 0.12% hits | inhibition, % at 5 µM
Lmaj promast: Leishmania major promastigote growth inhibition, primary screen; Leishmania major promastigotes, resazurin fluorescence viability; inhibition, % at 10 µM; 200,000 compounds, 9% hits;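 also: promastigotes grown with compound for 44 hours at 28 °C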
DTT redox prof: compounds producing H2O2 with reducing agent – biochemical, NIH compound library profiling, artefact control for MLSCN library redox annotation, primary screen | DTT-dependent redox cycling H2O2, phenol red/HRP absorbance; 100% = 100 µM peroxide control, 0% = buffer | activation, % at 10 µM | 200,000 compounds, 0.03% hits | AID 878, 2007;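 active = activation of at least 50% relative to the plate's high and low controls in the primary single-dose screen; inactive = activation below 50%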;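 also: compound incubated with DTT at 0.8 mM final as the reducing agent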
PfG6PD inh: PfG6PD enzyme inhibitors, primary screen, biochemical, fluorescence intensity, uHTS; glucose-6-phosphate dehydrogenase-6-phosphogluconolactonase (Plasmodium falciparum 3D7); PfGluPho enzyme, NADPH resazurin-diaphorase fluorescence; inhibition, % at 20 µM; 350,000 compounds, 0.78% hits; AID 504690, 2011;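 active = inhibition reaching at least a set limit at 20 µM in the primary screen, cut at about 59% in these data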;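 also: 0% = DMSO wells with substrate and 100% = DMSO wells lacking glucose-6-phosphate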
An asterisk follows results filed as active. Rule as the data show it, unless noted: active = inhibition above about 50%; inactive = the rest.

`O=C(Nc1cc(C(F)(F)F)ccc1-n1cncn1)c1ccc(Cl)cc1` gave Diaphorase act 0.9, Diaphorase inh 9, G6PDH CS 6, Lmaj promast -2, DTT redox prof 0 and PfG6PD inh 30.
OC1(c2ccccc2)CCN(Cc2ccccc2)C2CCCCC21 (centres undefined) was read as Diaphorase act 0.9, Diaphorase inh 10, G6PDH CS 2, Lmaj promast 97*, DTT redox prof -1 and PfG6PD inh -11.
Screening CCOC(=O)C1CCN(CCC(=O)Nc2ccccc2)CC1 returned Diaphorase act 0.9, Diaphorase inh 6, G6PDH CS 1, Lmaj promast 79*, DTT redox prof -1 and PfG6PD inh -2.
CN1CCCN(C(=O)/C=C/c2ccc(Cl)cc2Cl)CC1 was read as Diaphorase act 1.1, Diaphorase inh -12, G6PDH CS 3, Lmaj promast 99*, DTT redox prof -2 and PfG6PD inh 11.
For O=S(=O)(c1ccccc1)N1CCN(S(=O)(=O)N2CCCCCC2)CC1 the results were PfG6PD inh 3.
`CCOc1ccc(NC(=O)CC2C(=O)N(C)C(=S)N2CCCc2ccccc2)cc1` (centres undefined) gave Diaphorase act 0.8, Diaphorase inh 24, G6PDH CS -5, Lmaj promast 78*, DTT redox prof -1 and PfG6PD inh 10.
Screening CC(C)N(CC#CCC1(O)c2ccccc2-c2ccccc21)CCO returned Diaphorase act 0.4, Diaphorase inh 60*, G6PDH CS 17, Lmaj promast -4, DTT redox prof -7 and PfG6PD inh 20.
S=c1nc(-c2ccc(Br)cc2)[nH]c2ccccc12 was read as PfG6PD inh -4.
COc1ccc(Cn2c(=O)[nH]c3cc(C(=O)N4CCN(c5ccc(OC)cc5)CC4)ccc3c2=O)cc1 was read as PfG6PD inh 3.
Screening Cc1cccc(NC(=S)NCC(C)CSc2ccc(Cl)cc2)c1 (centres undefined) returned Diaphorase act 0.9, Diaphorase inh 13, G6PDH CS 8, Lmaj promast 86*, DTT redox prof -1 and PfG6PD inh 0.
For Nc1ccc(C(=O)Nc2cccc(N)c2)cc1 the results were PfG6PD inh 10.
Screening Cc1noc(C)c1S(=O)(=O)N1CCC(C(=O)NCCC2=CCCCC2)CC1 returned Diaphorase act 1, Diaphorase inh 3, G6PDH CS -4, Lmaj promast 100*, DTT redox prof -1 and PfG6PD inh -18.
For Cc1ccccc1/C=N/Nc1nc2ccccc2[nH]1 the results were Diaphorase act 1.1, Diaphorase inh -8, G6PDH CS 6, Lmaj promast 79*, DTT redox prof -1 and PfG6PD inh 12.
`C/C(=N\NC(=O)Cn1cc([N+](=O)[O-])cn1)c1ccco1` gave PfG6PD inh 12.
Screening O=C(CCc1ccccc1)NNC(=O)c1ccccc1C(=O)O returned Diaphorase act 1, Diaphorase inh 1, G6PDH CS 3, Lmaj promast 60*, DTT redox prof 0 and PfG6PD inh 0.
`COC(=O)[C@@]1(C)[C@H]2C(=O)N(C)C(=O)[C@H]2[C@H]2CN=C(SC)N21` gave PfG6PD inh -10.
CCOc1ccc2c(C)nc(NC3=NC(C)(C)C=C(C)N3)nc2c1 was read as Diaphorase act 1, Diaphorase inh 0, G6PDH CS 4, Lmaj promast 101*, DTT redox prof 1 and PfG6PD inh 0.
Cc1ccc(C(C)C)c(OCC(O)CN2CC(C)OC(C)C2)c1 (centres undefined) was read as Diaphorase act 0.9, Diaphorase inh 12, G6PDH CS 5, Lmaj promast 95*, DTT redox prof -1 and PfG6PD inh 2.
For O=c1oc2ccccc2nc1/C=C(\O)c1ccccc1 the results were PfG6PD inh -20.
`O=C(NNC(=O)c1cccnc1SCc1cccc([N+](=O)[O-])c1)c1ccccn1` gave Diaphorase act 0.6, Diaphorase inh 41, G6PDH CS -4, Lmaj promast 98*, DTT redox prof 0 and PfG6PD inh -38.
COc1cc2ncnc(NCc3ccc(Cl)cc3)c2cc1OC was read as Diaphorase act 0.9, Diaphorase inh 12, G6PDH CS 14, Lmaj promast 62*, DTT redox prof 0 and PfG6PD inh -11.
CCOC(=O)CNC(=O)Cc1ccc(Cl)cc1 was read as PfG6PD inh -9.
CCNC(=O)NC(=O)C(C)OC(=O)CNS(=O)(=O)c1c(Cl)cc(Br)cc1Cl (centres undefined) was read as Diaphorase act 1, Diaphorase inh 3, G6PDH CS -1, Lmaj promast -5, DTT redox prof 0 and PfG6PD inh 11.
For COc1ccc(CCC(C)NCC2CCCCC2)cc1 (centres undefined) the results were Diaphorase act 0.9, Diaphorase inh 8, G6PDH CS -15, Lmaj promast 87*, DTT redox prof 0 and PfG6PD inh 8.
`CCCN1C(=O)/C(=C/c2nc3ccccc3c(=O)[nH]2)c2cc(C)ccc21` gave PfG6PD inh 22.
O=C(CN1CCCCCC1)Nc1ccc(S(=O)(=O)N2CCOCC2)cc1 was read as Diaphorase act 0.9, Diaphorase inh 13, G6PDH CS 8, Lmaj promast 55*, DTT redox prof 0 and PfG6PD inh -16.
Screening Cc1cc(C)c(S(=O)(=O)NC2CC3CCC2C3)c(C)c1 (centres undefined) returned PfG6PD inh -36.
Cc1cccc2cc(CN(CC3CCCO3)C(c3nnnn3Cc3ccco3)C(C)C)c(=O)[nH]c12 (centres undefined) was read as Diaphorase act 0.8, Diaphorase inh 20, G6PDH CS 4, Lmaj promast 50*, DTT redox prof 3 and PfG6PD inh 23.

Assay outcomes from PubChem.
